Screening data: PubChem BioAssay, several laboratories
Myeloid diff MLP: induction of myeloid progenitor differentiation, primary screen, cell-based, flow cytometry, MLPCN library; 360,000 compounds, 1% hits; calls only at 10 µM; ER-HoxA9 myeloid progenitors, lysozyme-GFP differentiation; AID 624256, 2012;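 active = normalized GFP-positive differentiation at or above the plate's own cutoff, the solvent-only control mean plus 3 SD; inconclusive = no clear call, values can overlap the other calls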;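 also: cells exposed to compound for four days before flow analysis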
Fh CTSL1 inh: Fasciola hepatica cathepsin L1 inhibitors, primary screen, counter-screen for PFM18AAP inhibitor project, biochemical, QFRET, fluorogenic peptide substrate; inhibition, % at 5.96 µM; 300,000 compounds, 0.49% hits; recombinant F. hepatica cathepsin L1, Z-Leu-Arg-MCA fluorescence;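 active = inhibition above the mean of all tested compounds plus 3 SD, set per screening campaign, cut at about 17% in these data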;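 also: 0% = plate median of test compound wells and 100% = 1 µM Z-Phe-Ala-diazomethylketone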
HCV core dimer: inhibitors of HCV core protein dimerization, primary screen, biochemical, TR-FRET, high-throughput; TR-FRET GST/Flag-core106 dimerization, 1536-well; inhibition, % at 5 µM; 300,000 compounds, 0.33% hits; AID 1899, 2009;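 active = inhibition above the mean of all tested compounds plus 3 SD, set per screening campaign, cut at about 45% in these data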
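test system = GST/Flag-tagged HCV core106 proteins | probe or stimulus = Eu donor and XL665 acceptor anti-tag antibodies | times = compound-protein-antibody incubation 4 h at 22.5 °C | signal = TR-FRET, excitation 340 nm, emission 617 and 671 nm | measure = percent inhibition of core106 dimerization signal | controls = wells lacking GST-core106 and wells with excess unlabelled core106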
NadD block: inhibitors of S. aureus NadD, primary screen, biochemical, colorimetric, uHTS; inhibition, % at 20 µM; Nicotinate-nucleotide adenylyltransferase NadD (Staphylococcus aureus N315); AID 602399, 2012; 360,000 compounds, 0.78% hits; purified NadD enzyme, colorimetric absorbance read-out; in the data active = inhibition above about 26%
PP5 inh: PP5 phosphatase inhibitors, primary screen, biochemical, fluorescence | Serine/threonine-protein phosphatase 5 (Homo sapiens), P53041 | purified PP5c, OMFP substrate fluorescence | inhibition, % at 6.7 µM | 320,000 compounds, 0.18% hits;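 active = inhibition above the campaign's mean inhibition across all tested compounds plus 3 SD, cut at about 9.5% in these data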;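 also: 0% = DMSO only and 100% = 100 µM cantharidin control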
Target sequence (P53041 whole entry, looked up): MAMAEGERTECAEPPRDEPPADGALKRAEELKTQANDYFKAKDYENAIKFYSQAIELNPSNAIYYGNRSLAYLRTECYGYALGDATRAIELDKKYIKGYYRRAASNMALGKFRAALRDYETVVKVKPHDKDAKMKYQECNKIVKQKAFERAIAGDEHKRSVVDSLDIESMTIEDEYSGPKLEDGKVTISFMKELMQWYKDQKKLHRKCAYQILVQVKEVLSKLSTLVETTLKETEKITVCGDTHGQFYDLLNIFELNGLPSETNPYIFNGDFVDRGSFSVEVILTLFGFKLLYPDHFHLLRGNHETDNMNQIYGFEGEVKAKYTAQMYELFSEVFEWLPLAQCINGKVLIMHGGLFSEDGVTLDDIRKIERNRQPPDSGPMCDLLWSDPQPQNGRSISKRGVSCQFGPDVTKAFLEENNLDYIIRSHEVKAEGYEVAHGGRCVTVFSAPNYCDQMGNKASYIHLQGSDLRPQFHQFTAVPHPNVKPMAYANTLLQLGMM
PP1 counter: PP1-alpha phosphatase inhibitors, primary screen, counter-screen for PP5 inhibitor project, biochemical, fluorescence, OMFP substrate, single point; 320,000 compounds, 0.9% hits; inhibition, % at 6.7 µM; purified PP1alpha; Serine/threonine-protein phosphatase PP1-alpha catalytic subunit (Homo sapiens), P62136; AID 2235, 2010;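 active = inhibition above the mean inhibition of all tested compounds plus 3 SD, computed separately for each screening campaign, cut at about 15% in these data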
Starred values were filed as active, the others as inactive; i = inactive; u = inconclusive; x = not tested or not shown; + = active, no number; ! = a repeat was not active. This is a sample that favours compounds with a hit; in the whole collection about 3.1% have one here.

SMILES | Myeloid diff MLP | Fh CTSL1 inh | HCV core dimer | NadD block | PP5 inh | PP1 counter
COc1cc(CCN(C(=O)c2cc3ccccc3[nH]2)C(C)c2nc3ccccc3[nH]2)cc(OC)c1 (centres undefined) | i | x | x | 4 | x | x
CN1CCN([C@@H]2CS(=O)(=O)N[C@H]2COCc2ccccc2)CC1 | i | x | x | -3 | x | x
Cc1ccc(NC(=O)C2CCCN(S(=O)(=O)c3c(C)noc3/C=C/N(C)C)C2)cc1F (centres undefined) | i | 17* | 7 | -4 | 0 | 1
COc1ccc(C(=O)N/N=C(\C)c2ccc3c(c2)C2C=CCC2C(c2ccccc2)N3)cc1 (centres undefined) | i | -1 | 67* | 52* | 2 | 10
CC1(C)S[C@@H]2[C@H](NC(=O)[C@H](N)c3ccccc3)C(=O)N2[C@H]1C(=O)O | +! | 3 | 0 | 2 | 2 | 3
CC(C)[C@H](NC(=O)c1ccc([N+](=O)[O-])cc1Cl)C(=O)N1CCN(C/C=C/c2ccccc2)CC1 | i | x | x | 0 | x | x
CCC1(c2ccccc2)NC(=O)N(CC(=O)Nc2ccc3c(C)cc(=O)oc3c2)C1=O (centres undefined) | x | -17 | 6 | 8 | -2 | -1
O=C(O)CCN(CC(=O)c1ccc(Cl)cc1)S(=O)(=O)c1ccc([N+](=O)[O-])cc1 | i | -1 | 10 | 0 | 1 | -3
COc1ccc(N2CCN(C(=O)CN3C(=O)NC4(CCCCC4C)C3=O)CC2)cc1 (centres undefined) | i | x | x | 2 | x | x
CCCCNC(=O)C1(C)CCCCN1C(=O)c1cc(C#N)cs1 (centres undefined) | i | x | x | -1 | x | x
Nc1cccc2c(O)cccc12 | + | -5 | -12 | 0 | 0 | -2
O=C(COC(=O)c1ccc(F)cc1F)Nc1cccc(S(=O)(=O)N2CCOCC2)c1 | i | x | x | 4 | x | x
COc1ccc2c(C)nc(Nc3nc(C)c(C)c(=O)[nH]3)nc2c1 | i | 2 | 6 | 2 | 1 | -1
CCCc1[nH]n(-c2nc3ccccc3s2)c(=O)c1C=NCCCN(CC)CC | i | 2 | -3 | -6 | 1 | 16*
COc1ccc(N2CCN(C(=O)C(=O)c3cn(CC(=O)N4CCCCCC4)c4ccccc34)CC2)cc1 | + | 6 | 15 | 5 | 3 | 5
CC1CN(C(=O)c2ccccc2OCc2ccc(Cl)cc2Cl)CC(C)O1 (centres undefined) | i | x | x | 0 | -1 | -3
COc1ccc([N+](=O)[O-])cc1NC(=O)CSc1ncccn1 | i | 0 | 1 | -3 | -2 | -2
O=C(COC(=O)c1cc2c(s1)CCC2)Nc1ccc(F)cc1 | i | 5 | 50* | 1 | 2 | 0
COc1cccc(-c2ncn(CCc3ccccc3OC)c2C(C)C)c1 | i | x | x | -2 | x | x
CCOC(=O)Cc1ccc(Nc2nc(NCc3ccccc3)nc3ccsc23)cc1 | i | x | x | 12 | x | x
COc1ccc(-c2cc(C(=O)Nc3ccc(C(N)=O)cc3)c3ccccc3n2)cc1 | i | 2 | 3 | 15 | 6 | 4
CCOP(=O)(OCC)C(NC(=O)c1cc([N+](=O)[O-])cc([N+](=O)[O-])c1)C(F)(F)F (centres undefined) | i | 40* | 0 | 7 | 1 | -1
COc1cc(-c2c(C(C)=O)c(C)nc3c2C(=O)c2ccccc2-3)cc(OC)c1OC | i | x | x | -8 | x | x
CC(C)(C)NC(=O)C(C1CC1)n1c(-c2ccccc2)nc2ccccc21 (centres undefined) | i | x | x | x | x | x
Cc1ccnn1CCC(=O)N1CCCC(Nc2ccc(F)c(F)c2)C1 (centres undefined) | i | 5 | -6 | -4 | 0 | 1
SMILES | Myeloid diff MLP | Fh CTSL1 inh | HCV core dimer | NadD block | PP5 inh | PP1 counter
CCOc1cc(N2CCOCC2)c(OCC)cc1NC(=O)CSc1n[nH]c(N)n1 | i | 21* | -3 | 0 | 0 | -3
CC(C)C(C(=O)NCC1CCCO1)N(C(=O)CNS(=O)(=O)c1ccccc1)c1ccc(F)cc1 (centres undefined) | i | -8 | -1 | -4 | 1 | 7
CCC/C(O)=C1\C(=O)CC(c2ccccc2)CC1=NCCc1c(C)[nH]c2ccc(C)cc12 (centres undefined) | i | -2 | 21 | 12 | 5 | 1
COc1ccc2c(c1)C(SCC(=O)NCCc1ccc(Cl)cc1)CC(C)(C)O2 (centres undefined) | + | 2 | -2 | -4 | 3 | 3
COc1ccccc1CCNC(=O)c1ccc(Br)s1 | i | 2 | -3 | 0 | 1 | 0
COc1ccc([N+](=O)[O-])cc1NC(=O)CSc1nccc(C)n1 | i | 0 | 51* | 9 | 2 | 4
CC(/C=N/NC(=O)c1ccc(Cn2cc([N+](=O)[O-])cn2)o1)=C\c1ccccc1 | i | 1 | 3 | -1 | 1 | -1
O=C(O)c1ccc(/C=C2/SC(=S)N(Cc3ccccc3)C2=O)cc1 | + | x | x | 0 | x | x
Cc1cccc(NC(=O)[C@@H]2CCCN2S(=O)(=O)c2ccc(Cl)cc2)c1 | i | x | x | -1 | x | x
Cc1c(C)c2ccc(O[C@@H]3O[C@H](CO)[C@H](O)[C@H](O)[C@H]3O)cc2oc1=O | + | x | x | -4 | x | x
Cc1cc(=O)[nH]c(SCC(=O)NCc2ccc3c(c2)OCO3)n1 | u | -2 | -4 | -3 | -1 | -1
Cc1cccc(C)c1OCc1nnc(SCC(=O)NCc2ccccc2)o1 | i | 21* | 2 | -7 | 1 | 0
CCOc1ccc(OCC)c(NC(=O)CCNS(=O)(=O)c2cc(Br)cnc2N)c1 | i | 0 | 7 | 3 | 1 | 2
Cc1ccc(S(=O)(=O)NCCC(=O)NC(C)CCc2ccccc2)cc1 (centres undefined) | i | -1 | 0 | 0 | 0 | -1
CCCCCCCN1C(Nc2ccccc2)=NC[C@@H]1CC(C)C | + | 6 | -6 | 4 | 0 | -3
Cc1c(OCC(=O)NC(Cc2ccc(Cl)cc2)C(=O)O)ccc2c(-c3ccccc3)cc(=O)oc12 (centres undefined) | i | 8 | 4 | 11 | -8 | 17*
COC(=O)Cn1cnc2c(oc3ccccc32)c1=O | i | 1 | 2 | -2 | 2 | -2
O=C(Oc1ccc2c(c1)OCO2)c1cc2c(s1)CCC2 | x | -2 | 87* | 24 | 1 | 12
COc1cccc(-c2nnc(SCC(=O)Nc3ccc(OC)c(OC)c3)n2N)c1 | + | 2 | -5 | 0 | 3 | -4
